Measurements taken from ChEMBL document CHEMBL2413079, “Synthesis of novel psoralen analogues and their in vitro antitumor activity” (2013).

How the values were obtained:
Assay type in all cases: functional
MDA-MB-231 = assay: Growth inhibition of human MDA-MB-231 cells after 48 hrs by MTS assay; conditions: MDA-MB-231, 48 h
Procedure, shortened: (§1)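 Cells grown in DMEM with 10% FBS (15% FBS for TCC-SUP) and 1% penicillin/streptomycin. DMSO stocks freshly diluted in medium; five concentrations tested over 48 h exposure. MTS reagent added for 2 h at 37 °C, 5% CO2, then absorbance read at 490 nm. Viability taken as % of control; GI50 from dose–response curve. Three independent cultures, 4 wells per concentration.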

HeLa = assay: Growth inhibition of human HeLa cells after 48 hrs by MTS assay; procedure, shortened: as §1
TCC-SUP = assay: Growth inhibition of human TCCSUP cells after 48 hrs by MTS assay; procedure, shortened: as §1

| SMILES | GI50 (MDA-MB-231) [µM] | GI50 (HeLa) [µM] | GI50 (TCC-SUP) [µM] |
| --- | --- | --- | --- |
| CCOC(=O)c1cc2c(ccc3c4ccccc4[nH]c23)oc1=O | 0.413 | 0.037 | 0.03 |
| O=c1ccc2c(ccc3c4ccccc4[nH]c23)o1 | 0.23 | 0.046 | 0.027 |
| O=C(O)c1cc2c(ccc3c4ccccc4[nH]c23)oc1=O | 0.265 | 0.047 | 0.018 |

The remaining molecules from weak to strong by GI50 (MDA-MB-231), led by results:

| GI50 (MDA-MB-231) [µM] | GI50 (HeLa) [µM] | SMILES | GI50 (TCC-SUP) [µM] |
| --- | --- | --- | --- |
| 0.078 | 0.042 | Cc1cc(=O)oc2cc3[nH]c4ccccc4c3cc12 | 0.066 |
| 0.06 | 0.035 | Cc1cc(=O)oc2cc3c(cc12)oc1ccccc13 | 0.041 |
